A selection: hits, their analogues and other compounds. The true share with any hit is near 4.9%.
STAT1 act-1: STAT1 signaling activators, primary screen, cell-based, HTS, luciferase reporter; NIH 3T3 STAT1-luciferase reporter, IFN-gamma, luminescence; 100% = IFN-gamma alone, no compound; 2.6% of 200,000 active; AID 932, 2007; activation (% of control), % at 5.5 µM;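 active means activation above the screen-wide mean activation plus 3 SD, cut at about 130% in these data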;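 further: raw ratio to IFN-gamma control signal so 100% means no change and 0% no light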
STAT3 act-1: IL-6 driven STAT3 reporter potentiators, primary screen, U3A cells, luciferase, luminescence, MLSCN library; IL-6 STAT3-luciferase reporter; 100% = signal with IL-6 EC80 alone; activation (% of control), % at 5.6 µM; 0.91% of 190,000 active; AID 871, 2007;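 active means activation above the screen-wide mean of compound activation plus 3 SD, cut at about 130% in these data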;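 further: 0% = background luminescence of wells with medium and substrate only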
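Material: human STAT1-deficient U3A cells with stable STAT3-luciferase reporter / Probe or stimulus: IL-6 stimulus at 33 ng/mL final / Schedule: 1 h compound pre-exposure, 6 h IL-6 stimulation, 37 °C / Technique: luminescence / Read-out basis: percent of IL-6-only median luminescence / Control set: IL-6-only high control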
NF-kB neuron act: activators of NF-kB expression in neurons, primary screen, cell-based, HTS. human neuronal cells, NF-kB reporter expression; active compounds read high. fold change at 12.5 µM. 1.6% of 190,000 active; in the data active means fold change above about 3.3
STAT3 inh: IL-6 driven STAT3 reporter inhibitors, primary screen, U3A cells, luciferase, luminescence, MLSCN library; IL-6 STAT3-luciferase reporter; host cell line lacks STAT1; inhibition, % at 5.5 µM; 0.89% of 190,000 active;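 active means inhibition above the mean inhibition across all screened compounds plus 3 SD, cut at about 44% in these data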;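 further: 0% = DMSO only wells and 100% = 100 µM nifuroxazide control wells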
APP 5'UTR act: activators of APP 5'UTR luciferase reporter, primary screen, SH-SY5Y cells. activation, % at 2 µM. AID 1276, 2008. SH-SY5Y APP 5'UTR luciferase reporter, luminescence; zero percent = DMSO vehicle wells. 1% of 190,000 active;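 active means activation above a set limit, based on mean plus 3 SD of controls, cut at about 140% in these data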
STAT1 inh: STAT1 signaling inhibitors, primary screen, cell-based, HTS, luciferase reporter; inhibition, % at 5.5 µM; NIH 3T3 STAT1-luciferase reporter, IFN-gamma, luminescence; 0.35% of 200,000 active;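 active means inhibition above a set limit, the mean inhibition across all tested compounds plus 3 SD, cut at about 34% in these data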;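 further: 0% = IFN-gamma with DMSO and 100% = IFN-gamma with 300 µM nifuroxazide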
STAT3 act-2: STAT3 reporter potentiators, retest of hits, confirmation, U3A cells, luciferase, luminescence; shares compounds with STAT3 act-1; IL-6 potentiation; U3A cells lack STAT1; 100 means same as IL-6 alone; potentiation (% of control), % at 5.7 µM; 64% of 1,200 active; AID 1267, 2008;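 active means percent activation of the STAT3 luciferase reporter above a set limit taken from the earlier primary screen, cut at about 130% in these data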;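 further: 0% = background signal of medium plus substrate and 100% = median of IL-6 with DMSO wells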
NFkB act 2: NF-kB reporter activators in human cells, counter-screen for STAT3 activator project; shares compounds with STAT3 act-1; 11% of 1,200 active; activation (% of control), % at 5.7 µM; NF-kappaB reporter activation; in the data active means activation above about 120%;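 further: reporter induced by TNF-alpha stimulation; 100% = median of stimulated DMSO wells and 0% = no signal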
STAT1 act-2: STAT1 reporter activators, IFN-gamma induced, counter-screen for STAT3 activator project, cell-based, NIH 3T3, luciferase luminescence. shares compounds with STAT3 act-1. NIH 3T3 STAT1-luciferase reporter. activation (% of control), % at 5.7 µM. 13% of 1,200 active. AID 1318, 2008;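 active means activation above the solvent-only control well mean plus 3 SD, set per screening run, cut at about 120% in these data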;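 further: 100% = IFN-gamma with DMSO median signal so 100% means no change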
Active calls of the source: *.

What do the screens show for `CN1N=C(C(=O)N2CCc3c([nH]c4ccccc34)C2c2c(F)cccc2Cl)CCC1=O` (stereo not drawn)?
STAT1 act-1: 110; STAT3 act-1: 154*; NF-kB neuron act: 1.7; STAT3 inh: -53; APP 5'UTR act: 22; STAT1 inh: -11; STAT3 act-2: 150*; NFkB act 2: 104; STAT1 act-2: 114

How did Cc1cc2ccc(C)c(C)c2nc1SCC(=O)c1cccs1 do in these assays?
STAT1 act-1: 81; STAT3 act-1: 160*; NF-kB neuron act: 0.71; STAT3 inh: -66; APP 5'UTR act: -2; STAT1 inh: 21; STAT3 act-2: 134*; NFkB act 2: 100; STAT1 act-2: 91

What do the screens show for `c1ccc2c(-c3nc4ncccc4o3)cccc2c1`?
STAT1 act-1: 103; STAT3 act-1: 141*; NF-kB neuron act: 1.1; STAT3 inh: -43; APP 5'UTR act: -1; STAT1 inh: -3; STAT3 act-2: 124; NFkB act 2: 109; STAT1 act-2: 110

How did Cc1ccc(-c2nc(NCc3ccco3)c3ccccc3n2)cc1 do in these assays?
STAT1 act-1: 98; STAT3 act-1: 139*; NF-kB neuron act: 1.4; STAT3 inh: -46; APP 5'UTR act: 7; STAT1 inh: 3; STAT3 act-2: 153*; NFkB act 2: 109; STAT1 act-2: 109

Results for c1ccc(-c2cc3c(-n4cccc4)ncnc3o2)cc1 ?
STAT1 act-1: 89; STAT3 act-1: 151*; NF-kB neuron act: 1.2; STAT3 inh: -52; APP 5'UTR act: 2; STAT1 inh: 12; STAT3 act-2: 160*; NFkB act 2: 112; STAT1 act-2: 113

How did Brc1ccc(COc2ncnc3ccccc23)cc1 do in these assays?
STAT1 act-1: 103; STAT3 act-1: 98; NF-kB neuron act: 1.7; STAT3 inh: 2; APP 5'UTR act: -14; STAT1 inh: -4

What do the screens show for `O=c1c(Cc2ccc(Cl)cc2Cl)c(O)ccn1CCCN1CCOCC1`?
STAT1 act-1: 92; STAT3 act-1: 93; NF-kB neuron act: 1; STAT3 inh: 18; APP 5'UTR act: 23; STAT1 inh: 7

How did S=c1[nH]nc(-c2cc(-c3ccco3)[nH]n2)n1-c1ccccc1 do in these assays?
STAT1 act-1: 100; STAT3 act-1: 96; NF-kB neuron act: 1.1; STAT3 inh: 9; APP 5'UTR act: -9; STAT1 inh: 1

Results for CCOc1ccc(C(=O)/C=C/Nc2ccc(S(=O)(=O)Nc3onc(C)c3C)cc2)cc1 ?
STAT1 act-1: 107; STAT3 act-1: 107; NF-kB neuron act: 1.6; STAT3 inh: -12; APP 5'UTR act: 4; STAT1 inh: -5

How did COc1cc(/C=N/NC(N)=S)ccc1OCC(=O)Nc1ccc(C)cc1 do in these assays?
STAT1 act-1: 105; STAT3 act-1: 154*; NF-kB neuron act: 1; STAT3 inh: -54; APP 5'UTR act: -6; STAT1 inh: -5; STAT3 act-2: 118; NFkB act 2: 99; STAT1 act-2: 111

What do the screens show for `CCOC(=O)COc1ccc2ccccc2c1/C=C/[N+](=O)[O-]`?
STAT1 act-1: 102; STAT3 act-1: 91; NF-kB neuron act: 2; STAT3 inh: 8; APP 5'UTR act: -62; STAT1 inh: -2

What do the screens show for `CCCC(=O)Nc1ccc(-c2cnc(-c3ccc(NC(=O)CCC)cc3)nc2)cc1`?
STAT1 act-1: 107; STAT3 act-1: 101; NF-kB neuron act: 0.89; STAT3 inh: -2; APP 5'UTR act: -1; STAT1 inh: -7

Results for CCc1nn2c(NCCOC)cc(C)nc2c1-c1ccc(F)cc1 ?
STAT1 act-1: 93; STAT3 act-1: 101; NF-kB neuron act: 0.99; STAT3 inh: 6; APP 5'UTR act: -4; STAT1 inh: 7

Results for Cc1c(C(=O)N2CCN(c3ccc(F)cc3)CC2)sc2nc(-c3ccccc3)cn12 ?
STAT1 act-1: 101; STAT3 act-1: 94; NF-kB neuron act: 1.1; STAT3 inh: 12; APP 5'UTR act: 18; STAT1 inh: -1

Results for O=C(O)c1cc2c(s1)-c1ccccc1OC2 ?
STAT1 act-1: 98; STAT3 act-1: 108; NF-kB neuron act: 1; STAT3 inh: -2; APP 5'UTR act: 20; STAT1 inh: 3

How did COc1ccccc1-c1cc(C(F)(F)F)nc(S(=O)(=O)CCCC(=O)NC(C)C)n1 do in these assays?
STAT1 act-1: 79; STAT3 act-1: 93; NF-kB neuron act: 0.92; STAT3 inh: 11; APP 5'UTR act: 5; STAT1 inh: 23

What do the screens show for `CCOc1ccc(/C=C/[N+](=O)[O-])c2ccccc12`?
STAT1 act-1: 105; STAT3 act-1: 137*; NF-kB neuron act: 1.6; STAT3 inh: -36; APP 5'UTR act: 3; STAT1 inh: -5; STAT3 act-2: 121; NFkB act 2: 118; STAT1 act-2: 101

Results for CCC(CC)NC(=O)Cc1ccccc1[N+](=O)[O-] ?
STAT1 act-1: 94; STAT3 act-1: 138*; NF-kB neuron act: 1.2; STAT3 inh: -30; APP 5'UTR act: -11; STAT1 inh: 10; STAT3 act-2: 140*; NFkB act 2: 108; STAT1 act-2: 97

How did CN1CCN(CC2(O)CCN(S(=O)(=O)c3ccc(Cl)cc3)CC2)CC1 do in these assays?
STAT1 act-1: 99; STAT3 act-1: 102; NF-kB neuron act: 0.99; STAT3 inh: 8; APP 5'UTR act: 23; STAT1 inh: 0

What do the screens show for `O=C(Nc1ccccc1)ON=C1CCCC1`?
STAT1 act-1: 104; STAT3 act-1: 92; NF-kB neuron act: 1.7; STAT3 inh: 13; APP 5'UTR act: 9; STAT1 inh: -4

What do the screens show for `O=C(O)c1cc2ccc3ccccc3c2oc1=O`?
STAT1 act-1: 103; STAT3 act-1: 152*; NF-kB neuron act: 1.1; STAT3 inh: -58; APP 5'UTR act: 11; STAT1 inh: -1; STAT3 act-2: 132; NFkB act 2: 99; STAT1 act-2: 99

High-throughput results from PubChem.
